Assay [1] addresses Serine/threonine-protein kinase PLK1 (Homo sapiens) (UniProt P53350). The experiment in a line: Inhibition of human recombinant PLK1 at 15 nM related to control ULK1.
Assay [2] deals with T1, Eukaryotic translation initiation factor 2-alpha kinase 3 (Homo sapiens) (UniProt Q9NZJ5).
T1 sequence (whole entry): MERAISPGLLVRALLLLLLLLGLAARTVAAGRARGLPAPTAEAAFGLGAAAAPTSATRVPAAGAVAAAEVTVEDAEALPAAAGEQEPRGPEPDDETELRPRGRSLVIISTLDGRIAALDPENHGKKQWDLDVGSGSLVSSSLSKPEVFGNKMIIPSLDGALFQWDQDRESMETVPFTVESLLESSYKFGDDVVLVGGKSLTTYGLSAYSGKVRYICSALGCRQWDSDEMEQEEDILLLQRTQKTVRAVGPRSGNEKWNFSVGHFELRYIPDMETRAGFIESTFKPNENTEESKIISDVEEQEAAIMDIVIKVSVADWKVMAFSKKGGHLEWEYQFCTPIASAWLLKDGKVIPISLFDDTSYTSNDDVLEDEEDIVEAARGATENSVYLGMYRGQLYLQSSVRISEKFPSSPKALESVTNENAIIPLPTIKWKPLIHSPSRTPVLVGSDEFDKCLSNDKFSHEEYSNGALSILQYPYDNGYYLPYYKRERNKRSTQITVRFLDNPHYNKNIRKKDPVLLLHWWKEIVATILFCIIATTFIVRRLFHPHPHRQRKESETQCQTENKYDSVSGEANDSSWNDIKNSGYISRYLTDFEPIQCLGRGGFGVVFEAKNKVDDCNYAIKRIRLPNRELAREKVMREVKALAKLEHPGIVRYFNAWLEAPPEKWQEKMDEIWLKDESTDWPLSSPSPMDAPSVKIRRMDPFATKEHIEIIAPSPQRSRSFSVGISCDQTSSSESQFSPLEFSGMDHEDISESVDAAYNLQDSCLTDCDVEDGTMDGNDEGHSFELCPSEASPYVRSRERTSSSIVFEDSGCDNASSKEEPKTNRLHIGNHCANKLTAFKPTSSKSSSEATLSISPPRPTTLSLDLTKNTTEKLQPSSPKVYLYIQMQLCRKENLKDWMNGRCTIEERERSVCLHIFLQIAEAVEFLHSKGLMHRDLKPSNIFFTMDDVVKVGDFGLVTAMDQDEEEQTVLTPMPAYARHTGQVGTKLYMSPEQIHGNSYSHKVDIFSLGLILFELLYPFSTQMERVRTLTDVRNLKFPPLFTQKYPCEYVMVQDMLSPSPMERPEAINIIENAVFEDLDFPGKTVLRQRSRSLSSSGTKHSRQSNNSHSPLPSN
The experiment in a line: Inhibition of human recombinant PEK at 15 nM in presence of ATP by radiometric assay relative to control.

Assay [3] concerns the target STE20-like serine/threonine-protein kinase (Homo sapiens) (UniProt Q9H2G2). Kind of assay: Inhibition of human recombinant SLK at 15 nM related to control ULK1.
Assay [4] deals with RAC-gamma serine/threonine-protein kinase (Homo sapiens) (UniProt Q9Y243). The experiment in a line: Inhibition of human recombinant AKT3 at 40 nM related to control ULK1. The procedure, abridged:
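Radiometric activity assays in a panel of 327 human recombinant kinases, each run in duplicate at one inhibitor concentration. Activity remaining is expressed as percent of vehicle control, and percent inhibition is calculated as 100% minus percent activity remaining.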

The target in assay [5] is T2, Serine/threonine-protein kinase Sgk3 (Homo sapiens) (UniProt Q96BR1).
T2 sequence (whole entry): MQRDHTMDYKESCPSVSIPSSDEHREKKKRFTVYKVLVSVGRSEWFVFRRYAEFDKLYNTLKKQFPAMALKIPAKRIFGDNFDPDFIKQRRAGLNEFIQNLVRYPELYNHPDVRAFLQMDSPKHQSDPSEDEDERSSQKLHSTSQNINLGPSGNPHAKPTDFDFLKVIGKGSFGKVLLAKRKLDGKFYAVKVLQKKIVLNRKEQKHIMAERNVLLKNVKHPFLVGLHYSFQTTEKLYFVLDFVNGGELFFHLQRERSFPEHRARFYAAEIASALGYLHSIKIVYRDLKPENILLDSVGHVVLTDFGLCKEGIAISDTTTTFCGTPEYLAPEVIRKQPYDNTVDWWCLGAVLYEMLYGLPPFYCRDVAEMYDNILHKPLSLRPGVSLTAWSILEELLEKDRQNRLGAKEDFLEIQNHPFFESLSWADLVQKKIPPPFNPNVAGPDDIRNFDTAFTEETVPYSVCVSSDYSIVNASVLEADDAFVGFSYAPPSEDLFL
The experiment in a line: Inhibition of human recombinant SGK3 at 40 nM in presence of ATP by radiometric assay relative to control.

The target of assay [6] is Dual specificity protein kinase CLK4 (Homo sapiens) (UniProt Q9HAZ1). Kind of assay: Inhibition of human recombinant CLK4 at 40 nM in presence of ATP by radiometric assay relative to control.
The target in assay [7] is Serine/threonine-protein kinase 26 (Homo sapiens) (UniProt Q9P289). Kind of assay: Inhibition of human recombinant MST4 at 40 nM in presence of ATP by radiometric assay relative to control.
The target in assay [8] is Mitogen-activated protein kinase 14 (Homo sapiens) (UniProt Q16539). The experiment in a line: Inhibition of human recombinant p38alpha at 500 nM related to control ULK1.
Assay [9] deals with Homeodomain-interacting protein kinase 3 (Homo sapiens) (UniProt Q9H422). Kind of assay: Inhibition of human recombinant HIPK3 at 500 nM in presence of ATP by radiometric assay relative to control.
Assay [10] has as its target Homeodomain-interacting protein kinase 1 (Homo sapiens) (UniProt Q86Z02). The experiment in a line: Inhibition of human recombinant HIPK1 at 500 nM related to control ULK1.
Assay [11] addresses Serine/threonine-protein kinase MARK2 (Homo sapiens) (UniProt Q7KZI7). The experiment in a line: Inhibition of human recombinant MARK2 at 500 nM in presence of ATP by radiometric assay relative to control.

This is an account of results in ChEMBL document CHEMBL5653631, “A Potent and Selective ULK1 Inhibitor Suppresses Autophagy and Sensitizes Cancer Cells to Nutrient Stress” (iScience, 2018).

Chain of Homeodomain-interacting protein kinase 1 (Homo sapiens) (Q86Z02 whole entry, looked up): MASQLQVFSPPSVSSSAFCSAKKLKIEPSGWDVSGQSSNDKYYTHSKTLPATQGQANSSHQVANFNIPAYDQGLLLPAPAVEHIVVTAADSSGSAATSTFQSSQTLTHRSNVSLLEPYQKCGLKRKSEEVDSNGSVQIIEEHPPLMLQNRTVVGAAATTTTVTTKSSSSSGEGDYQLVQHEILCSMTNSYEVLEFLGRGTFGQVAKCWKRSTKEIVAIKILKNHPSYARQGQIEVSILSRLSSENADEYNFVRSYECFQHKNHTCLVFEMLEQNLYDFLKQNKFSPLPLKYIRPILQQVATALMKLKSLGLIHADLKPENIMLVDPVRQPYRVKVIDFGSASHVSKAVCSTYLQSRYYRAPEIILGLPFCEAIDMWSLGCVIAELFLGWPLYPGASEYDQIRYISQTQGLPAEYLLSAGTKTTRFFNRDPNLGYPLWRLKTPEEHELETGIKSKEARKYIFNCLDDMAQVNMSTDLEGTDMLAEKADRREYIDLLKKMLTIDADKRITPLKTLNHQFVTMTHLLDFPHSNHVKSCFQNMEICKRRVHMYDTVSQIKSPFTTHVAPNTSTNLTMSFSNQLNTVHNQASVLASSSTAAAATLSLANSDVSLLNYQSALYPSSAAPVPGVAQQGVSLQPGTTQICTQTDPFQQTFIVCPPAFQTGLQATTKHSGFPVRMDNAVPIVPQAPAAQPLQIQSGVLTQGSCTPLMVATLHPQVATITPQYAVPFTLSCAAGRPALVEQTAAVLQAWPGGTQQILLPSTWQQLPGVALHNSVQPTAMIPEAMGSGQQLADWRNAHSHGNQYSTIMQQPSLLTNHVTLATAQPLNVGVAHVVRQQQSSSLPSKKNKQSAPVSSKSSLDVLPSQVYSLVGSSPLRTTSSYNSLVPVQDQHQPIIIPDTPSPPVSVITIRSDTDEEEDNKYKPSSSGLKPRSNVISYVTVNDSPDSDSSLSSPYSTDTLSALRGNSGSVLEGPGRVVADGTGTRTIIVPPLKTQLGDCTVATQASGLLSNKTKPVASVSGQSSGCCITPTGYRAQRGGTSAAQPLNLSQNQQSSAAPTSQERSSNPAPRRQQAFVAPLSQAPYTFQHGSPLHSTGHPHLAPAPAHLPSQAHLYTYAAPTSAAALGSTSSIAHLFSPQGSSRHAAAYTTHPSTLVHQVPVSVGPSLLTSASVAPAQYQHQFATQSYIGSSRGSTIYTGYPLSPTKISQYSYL
Chain of Dual specificity protein kinase CLK4 (Homo sapiens) (Q9HAZ1 whole entry, looked up): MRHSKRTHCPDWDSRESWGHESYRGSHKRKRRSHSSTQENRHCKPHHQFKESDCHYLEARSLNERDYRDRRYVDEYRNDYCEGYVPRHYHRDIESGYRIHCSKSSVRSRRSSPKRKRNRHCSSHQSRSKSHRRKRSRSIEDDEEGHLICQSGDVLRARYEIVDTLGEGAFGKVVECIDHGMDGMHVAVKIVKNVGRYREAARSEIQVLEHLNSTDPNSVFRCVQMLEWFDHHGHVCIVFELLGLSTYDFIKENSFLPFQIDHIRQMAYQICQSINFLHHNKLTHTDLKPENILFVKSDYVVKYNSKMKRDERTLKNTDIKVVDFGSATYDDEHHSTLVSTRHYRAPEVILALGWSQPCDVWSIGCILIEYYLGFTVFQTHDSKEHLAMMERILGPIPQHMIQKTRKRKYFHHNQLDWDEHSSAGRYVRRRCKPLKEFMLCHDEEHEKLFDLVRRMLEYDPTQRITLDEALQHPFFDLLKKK
Chain of Serine/threonine-protein kinase 26 (Homo sapiens) (Q9P289 2-416 limits assumed): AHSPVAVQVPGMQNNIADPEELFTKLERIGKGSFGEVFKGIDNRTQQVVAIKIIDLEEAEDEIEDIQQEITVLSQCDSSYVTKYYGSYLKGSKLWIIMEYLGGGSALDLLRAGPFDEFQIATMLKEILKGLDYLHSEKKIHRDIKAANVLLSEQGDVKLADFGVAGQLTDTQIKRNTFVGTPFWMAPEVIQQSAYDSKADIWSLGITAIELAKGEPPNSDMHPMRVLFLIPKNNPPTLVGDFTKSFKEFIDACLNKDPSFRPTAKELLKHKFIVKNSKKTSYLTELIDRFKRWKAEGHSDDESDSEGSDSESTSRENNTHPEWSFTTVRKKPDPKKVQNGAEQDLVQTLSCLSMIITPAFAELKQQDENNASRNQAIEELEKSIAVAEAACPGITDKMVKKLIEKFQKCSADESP
Chain of Serine/threonine-protein kinase MARK2 (Homo sapiens) (Q7KZI7 whole entry): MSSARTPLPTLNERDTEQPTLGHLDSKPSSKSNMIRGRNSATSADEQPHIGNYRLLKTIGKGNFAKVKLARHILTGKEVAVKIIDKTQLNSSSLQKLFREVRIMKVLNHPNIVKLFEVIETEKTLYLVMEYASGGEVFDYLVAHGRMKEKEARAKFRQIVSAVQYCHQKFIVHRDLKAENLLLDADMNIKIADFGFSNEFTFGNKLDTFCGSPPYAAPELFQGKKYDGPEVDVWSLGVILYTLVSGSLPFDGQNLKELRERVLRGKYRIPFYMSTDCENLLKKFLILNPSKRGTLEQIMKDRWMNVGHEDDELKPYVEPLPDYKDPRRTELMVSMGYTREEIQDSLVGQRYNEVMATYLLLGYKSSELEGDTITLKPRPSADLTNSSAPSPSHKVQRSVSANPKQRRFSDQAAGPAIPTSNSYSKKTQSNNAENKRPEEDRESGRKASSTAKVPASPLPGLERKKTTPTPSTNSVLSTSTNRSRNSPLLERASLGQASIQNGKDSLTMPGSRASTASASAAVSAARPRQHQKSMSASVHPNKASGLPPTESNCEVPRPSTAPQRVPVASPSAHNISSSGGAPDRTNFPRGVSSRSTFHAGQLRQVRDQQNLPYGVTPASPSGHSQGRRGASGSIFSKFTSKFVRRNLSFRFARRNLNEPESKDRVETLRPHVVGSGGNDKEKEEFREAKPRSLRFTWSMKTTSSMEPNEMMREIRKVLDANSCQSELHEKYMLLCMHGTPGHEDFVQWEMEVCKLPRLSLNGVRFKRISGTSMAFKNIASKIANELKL
Chain of Serine/threonine-protein kinase PLK1 (Homo sapiens) (P53350 whole entry): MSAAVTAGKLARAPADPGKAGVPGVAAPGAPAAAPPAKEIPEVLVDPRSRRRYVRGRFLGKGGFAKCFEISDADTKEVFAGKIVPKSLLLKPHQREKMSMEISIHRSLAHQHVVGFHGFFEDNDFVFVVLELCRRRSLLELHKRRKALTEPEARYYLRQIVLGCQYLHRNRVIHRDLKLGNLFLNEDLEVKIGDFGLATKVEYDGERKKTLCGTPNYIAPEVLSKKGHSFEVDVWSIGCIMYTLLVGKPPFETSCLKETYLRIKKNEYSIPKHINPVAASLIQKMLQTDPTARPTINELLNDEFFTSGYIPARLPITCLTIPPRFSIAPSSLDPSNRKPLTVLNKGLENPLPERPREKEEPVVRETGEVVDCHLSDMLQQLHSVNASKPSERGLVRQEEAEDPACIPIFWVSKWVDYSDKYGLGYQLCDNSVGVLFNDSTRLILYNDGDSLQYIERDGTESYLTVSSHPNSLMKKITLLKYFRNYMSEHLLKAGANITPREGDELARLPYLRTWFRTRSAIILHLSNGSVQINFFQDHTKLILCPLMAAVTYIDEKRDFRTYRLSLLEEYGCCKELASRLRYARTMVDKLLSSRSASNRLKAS
Chain of RAC-gamma serine/threonine-protein kinase (Homo sapiens) (Q9Y243 whole entry): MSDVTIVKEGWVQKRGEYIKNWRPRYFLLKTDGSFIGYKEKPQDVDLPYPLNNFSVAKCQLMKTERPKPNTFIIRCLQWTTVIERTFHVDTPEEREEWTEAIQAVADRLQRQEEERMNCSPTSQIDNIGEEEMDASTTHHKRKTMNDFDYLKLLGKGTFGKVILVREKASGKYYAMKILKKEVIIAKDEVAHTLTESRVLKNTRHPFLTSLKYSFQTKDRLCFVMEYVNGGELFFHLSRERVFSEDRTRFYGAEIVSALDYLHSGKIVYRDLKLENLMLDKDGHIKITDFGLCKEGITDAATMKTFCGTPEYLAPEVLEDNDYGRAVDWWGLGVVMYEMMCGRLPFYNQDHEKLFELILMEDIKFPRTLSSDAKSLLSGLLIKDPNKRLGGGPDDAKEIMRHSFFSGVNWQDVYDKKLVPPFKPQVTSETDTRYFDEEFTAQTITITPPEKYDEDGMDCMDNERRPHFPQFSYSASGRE
Chain of Mitogen-activated protein kinase 14 (Homo sapiens) (Q16539 whole entry): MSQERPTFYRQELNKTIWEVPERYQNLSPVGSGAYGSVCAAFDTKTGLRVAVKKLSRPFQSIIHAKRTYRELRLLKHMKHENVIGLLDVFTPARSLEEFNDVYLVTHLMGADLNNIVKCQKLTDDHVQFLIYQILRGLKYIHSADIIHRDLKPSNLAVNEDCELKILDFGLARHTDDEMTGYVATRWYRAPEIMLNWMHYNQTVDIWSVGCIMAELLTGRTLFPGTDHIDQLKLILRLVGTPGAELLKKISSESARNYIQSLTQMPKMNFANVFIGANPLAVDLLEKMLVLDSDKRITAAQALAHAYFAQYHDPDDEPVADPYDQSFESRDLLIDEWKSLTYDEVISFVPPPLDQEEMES

As for `CC(C)[C@H](NC(=O)c1cc(-c2cnn3cc(-c4ccc(OCCN5CCCCC5)cc4)cnc23)cs1)C(F)(F)F`, the figures for the fold change (FC) in [1] and in assay [3] were 0.01 and 0.25, respectively. Also, the inhibition in assay [2] turned out to be 0%.
Take `O=C(N[C@@H](C1CC1)C(F)(F)F)c1cc(-c2cnn3cc(-c4ccc(F)cc4)cnc23)cs1`: in [4], the fold change (FC) was found to be 0.03. Further, the inhibition in [5] worked out at 0%; in assay [6] it was 52%; in [7], 0%.
Turning to `CNC(=O)c1ccccc1Oc1nc(Nc2cc(OC)c(OC)c(OC)c2)ncc1Br`, the fold change (FC) in [8] was 0.07; in assay [10], 0.04. Also, the inhibition in [9] is 6%; in [11] it was 50%.
